From ChEMBL document CHEMBL5108039, “Piperazine tethered bergenin heterocyclic hybrids: design, synthesis, anticancer activity, and molecular docking studies” (RSC Med Chem, 2022) come the findings set out here.

Data set [1] deals with MCF7. Put plainly: Cytotoxicity against human MCF7 cells assessed as cell growth inhibition. It is filed as functional, cell-based. The procedure, abridged: (§1)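 Compounds were dissolved in sterile DMSO as 10 mg ml−1 stocks and tested for in vitro growth inhibition of human cancer cell lines. Doxorubicin was the standard drug and DMSO (0.01%) the vehicle control. IC50 values are reported as means.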

Data set [2] deals with CAL-27. Put plainly: Cytotoxicity against human CAL-27 cells assessed as cell growth inhibition. It is filed as functional, cell-based. Summed up:
as §1

Data set [3] in a line: Cytotoxicity against human BEAS-2B cells assessed as cell growth inhibition. It is filed as toxicity, cell-based. Summed up:
(§2)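 Compounds were dissolved in sterile DMSO as 10 mg ml−1 stocks and tested in vitro for cytotoxicity in a cell-line panel, with DMSO (0.01%) as vehicle control and doxorubicin as standard. Mean IC50 values were reported, and the normal lung epithelial cells were tested up to 100 μM.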

In data set [4] the test system is HCT-15. Put plainly: Cytotoxicity against human HCT-15 cells assessed as cell growth inhibition. It is filed as functional, cell-based. Summed up:
as §1

The subject of data set [5] is A549. Put plainly: Cytotoxicity against human A549 cells assessed as cell growth inhibition. It is filed as functional, cell-based. Summed up: as §2
The test system of data set [6] is SCC-9. The data set can be described thus: Cytotoxicity against human SCC-9 cells assessed as cell growth inhibition. It is filed as functional, cell-based. Summed up: as §1

Structures are written as SMILES.

`COc1c(O)c(CN2CCN(CC(=O)Nc3nc(-c4ccc5ccccc5c4)cs3)CC2)c2c(c1O)C1O[C@H](CO)[C@@H](O)[C@H](O)C1OC2=O` (stereo not given in full): the IC50 (as a rule, the point on the concentration scale where inhibition reaches its midpoint) in data set [1] was 25.2 µM; in data set [2], 42.7 µM; in data set [3], above 100 µM; in data set [4] it was above 100 µM; in data set [5] it was 40.6 µM; in data set [6], above 100 µM.

As to `COc1c(O)c(CN2CCN(S(=O)(=O)c3ccc(F)cc3Cl)CC2)c2c(c1O)C1O[C@H](CO)[C@@H](O)[C@H](O)C1OC2=O` (stereo not given in full), the IC50 in data set [1], in data set [2], in data set [3], in data set [4], in data set [5] and in data set [6] was above 100 µM in each case.

`COc1c(O)c(CN2CCN(CC(=O)Nc3nc4ccc(Cl)cc4s3)CC2)c2c(c1O)C1O[C@H](CO)[C@@H](O)[C@H](O)C1OC2=O` (stereo not given in full): the half-inhibitory concentration (IC50) is 64.1 µM in data set [1]; above 100 µM in data set [2]; 44.2 µM in data set [3]; 97.6 µM in data set [4]; 65.6 µM in data set [5]; 32.6 µM in data set [6].

For `COc1c(O)c(CN2CCN(CC(=O)Nc3nc4ccc(F)cc4s3)CC2)c2c(c1O)C1O[C@H](CO)[C@@H](O)[C@H](O)C1OC2=O` (stereo not given in full), the concentration for half-maximal inhibition (IC50) is above 100 µM in data set [1]; 53 µM in data set [2]; above 100 µM in data set [3]; above 100 µM in data set [4]; above 100 µM in data set [5]; above 100 µM in data set [6].

On to `COc1c(O)c(CN2CCN(CC(=O)Nc3nc(-c4cccc5ccccc45)cs3)CC2)c2c(c1O)C1O[C@H](CO)[C@@H](O)[C@H](O)C1OC2=O` (stereo not given in full), for which the half-maximal inhibitory concentration (IC50) in data set [1] was above 100 µM; in data set [2] it was 57.2 µM; in data set [3], 83.5 µM; in data set [4], 86.2 µM; in data set [5], above 100 µM; in data set [6] it was 65.5 µM.

For `COc1c(O)c(CN2CCN(S(=O)(=O)c3ccc(Br)cc3)CC2)c2c(c1O)C1O[C@H](CO)[C@@H](O)[C@H](O)C1OC2=O` (stereo not given in full), the IC50 was above 100 µM in data set [1]; above 100 µM in data set [2]; 22.4 µM in data set [3]; above 100 µM in data set [4]; above 100 µM in data set [5]; above 100 µM in data set [6].

For the molecule `COc1c(O)c(CN2CCN(S(=O)(=O)c3ccc(C(F)(F)F)cc3)CC2)c2c(c1O)C1O[C@H](CO)[C@@H](O)[C@H](O)C1OC2=O` (stereo not given in full), the IC50 was above 100 µM in data set [1]; 68.6 µM in data set [2]; above 100 µM in data set [3]; above 100 µM in data set [4]; above 100 µM in data set [5]; above 100 µM in data set [6].

Turning to `COc1c(O)c(CN2CCN(S(=O)(=O)c3ccc(F)c(Cl)c3)CC2)c2c(c1O)C1O[C@H](CO)[C@@H](O)[C@H](O)C1OC2=O` (stereo not given in full), the IC50 in data set [1] is above 100 µM; in data set [2], 92.9 µM; in data set [3], above 100 µM; in data set [4] it was above 100 µM; in data set [5] it was above 100 µM; in data set [6] it was above 100 µM.

For the molecule `COc1c(O)c(CN2CCN(CC(=O)Nc3nc4ccc([N+](=O)[O-])cc4s3)CC2)c2c(c1O)C1O[C@H](CO)[C@@H](O)[C@H](O)C1OC2=O` (stereo not given in full), the half-maximal inhibitory concentration (IC50) in data set [1] is above 100 µM; in data set [2], 30.5 µM; in data set [3] it was 58.6 µM; in data set [4], 85.9 µM; in data set [5], above 100 µM; in data set [6], 37.6 µM.

For `CCOc1ccc2nc(NC(=O)CN3CCN(Cc4c(O)c(OC)c(O)c5c4C(=O)OC4C5O[C@H](CO)[C@@H](O)[C@@H]4O)CC3)sc2c1` (stereo not given in full), the half-inhibitory concentration (IC50) is above 100 µM in data set [1]; 83.7 µM in data set [2]; above 100 µM in data set [3]; above 100 µM in data set [4]; above 100 µM in data set [5]; above 100 µM in data set [6].

In the case of `COc1ccc(S(=O)(=O)N2CCN(Cc3c(O)c(OC)c(O)c4c3C(=O)OC3C4O[C@H](CO)[C@@H](O)[C@@H]3O)CC2)cc1OC` (stereo not given in full), the IC50 in data set [1], in data set [2], in data set [3], in data set [4], in data set [5] and in data set [6] was above 100 µM each time.

With `COc1c(O)c(CN2CCN(CC(=O)Nc3nc4c(C)cccc4s3)CC2)c2c(c1O)C1O[C@H](CO)[C@@H](O)[C@H](O)C1OC2=O` (stereo not given in full), the half-inhibitory concentration (IC50) is above 100 µM in data set [1]; 81.2 µM in data set [2]; above 100 µM in data set [3]; above 100 µM in data set [4]; above 100 µM in data set [5]; above 100 µM in data set [6].

Regarding `COc1c(O)c(CN2CCN(S(=O)(=O)c3ccc([N+](=O)[O-])cc3)CC2)c2c(c1O)C1O[C@H](CO)[C@@H](O)[C@H](O)C1OC2=O` (stereo not given in full), the IC50 in data set [1] is above 100 µM; in data set [2], 91.6 µM; in data set [3], above 100 µM; in data set [4] it was above 100 µM; in data set [5] it was above 100 µM; in data set [6], above 100 µM.

Turning to `COc1c(O)c(CN2CCN(CC(=O)Nc3nc4c(Cl)cccc4s3)CC2)c2c(c1O)C1O[C@H](CO)[C@@H](O)[C@H](O)C1OC2=O` (stereo not given in full), the IC50 was found to be 19.6 µM in data set [1]; 15.4 µM in data set [2]; 21.7 µM in data set [3]; 30.2 µM in data set [4]; 22.5 µM in data set [5]; 17.4 µM in data set [6].

For `COc1c(O)c(CN2CCN(CC(=O)Nc3nc(-c4ccc(Cl)cc4)cs3)CC2)c2c(c1O)C1O[C@H](CO)[C@@H](O)[C@H](O)C1OC2=O` (stereo not given in full), the IC50 in data set [1] is 37.3 µM; in data set [2] it was 46.6 µM; in data set [3] it was above 100 µM; in data set [4], above 100 µM; in data set [5] it was 49.9 µM; in data set [6] it was above 100 µM.

Take `COc1c(O)cc2c(c1O)C1O[C@H](CO)[C@@H](O)[C@H](O)C1OC2=O` (stereo not given in full): the IC50 in data set [1], in data set [2], in data set [3], in data set [4], in data set [5] and in data set [6] was above 100 µM each time.

In the case of `COc1c(O)c(CN2CCN(S(=O)(=O)c3cccc4ccccc34)CC2)c2c(c1O)C1O[C@H](CO)[C@@H](O)[C@H](O)C1OC2=O` (stereo not given in full), the IC50 in data set [1] is above 100 µM; in data set [2], 74 µM; in data set [3], above 100 µM; in data set [4], above 100 µM; in data set [5], above 100 µM; in data set [6], above 100 µM.

On to `COc1c(O)c(CN2CCN(S(=O)(=O)c3ccc(F)c(F)c3F)CC2)c2c(c1O)C1O[C@H](CO)[C@@H](O)[C@H](O)C1OC2=O` (stereo not given in full), for which the IC50 in data set [1], in data set [2], in data set [3], in data set [4], in data set [5] and in data set [6] was above 100 µM throughout.

With `COc1c(O)c(CN2CCN(S(=O)(=O)c3ccc(F)c(F)c3)CC2)c2c(c1O)C1O[C@H](CO)[C@@H](O)[C@H](O)C1OC2=O` (stereo not given in full), the 50% inhibitory concentration (IC50) in data set [1], in data set [2], in data set [3], in data set [4], in data set [5] and in data set [6] was above 100 µM throughout.

Consider `COc1c(O)c(CN2CCN(S(=O)(=O)c3ccccc3)CC2)c2c(c1O)C1O[C@H](CO)[C@@H](O)[C@H](O)C1OC2=O` (stereo not given in full), for which the IC50 in data set [1] is above 100 µM; in data set [2], 85.5 µM; in data set [3], above 100 µM; in data set [4] it was above 100 µM; in data set [5] it was above 100 µM; in data set [6] it was above 100 µM.
